Source: publication PMC13416249 (Proceedings of the National Academy of Sciences of the …, 2026)
Each block holds one compound with its values, some of them ahead of it.

Assays:
[1] = system: P. falciparum NF54 strain expressing a Nanoluciferase reporter; assay: Asexual replication stage-specificity assay, nanoluciferase readout; assay type: cell-based, Plasmodium falciparum; settings: ring-synchronized; 5 µM KNX-115, 1 µM DHA
In short: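 NF54-ENL nanoluciferase reporter parasites were synchronized at the ring stage and treated with test compound. Vehicle (0.1% DMSO) and 1 µM dihydroartemisinin served as controls. Nanoluciferase activity was followed over time and compared with the control cultures.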

[2] = system: P. falciparum stage III-IV gametocytes; assay: Gametocyte viability assay; assay type: cell-based, Plasmodium falciparum
[3] = target: T1, full-length PfMyoA (Plasmodium falciparum, UniProt Q8IDR3); assay: Actin-activated PfMyoA ATPase assay; assay type: biochemical; settings: read-out: IC50, actin-activated myosin ATPase, 15 µM actin
T1 sequence (Q8IDR3 1-818): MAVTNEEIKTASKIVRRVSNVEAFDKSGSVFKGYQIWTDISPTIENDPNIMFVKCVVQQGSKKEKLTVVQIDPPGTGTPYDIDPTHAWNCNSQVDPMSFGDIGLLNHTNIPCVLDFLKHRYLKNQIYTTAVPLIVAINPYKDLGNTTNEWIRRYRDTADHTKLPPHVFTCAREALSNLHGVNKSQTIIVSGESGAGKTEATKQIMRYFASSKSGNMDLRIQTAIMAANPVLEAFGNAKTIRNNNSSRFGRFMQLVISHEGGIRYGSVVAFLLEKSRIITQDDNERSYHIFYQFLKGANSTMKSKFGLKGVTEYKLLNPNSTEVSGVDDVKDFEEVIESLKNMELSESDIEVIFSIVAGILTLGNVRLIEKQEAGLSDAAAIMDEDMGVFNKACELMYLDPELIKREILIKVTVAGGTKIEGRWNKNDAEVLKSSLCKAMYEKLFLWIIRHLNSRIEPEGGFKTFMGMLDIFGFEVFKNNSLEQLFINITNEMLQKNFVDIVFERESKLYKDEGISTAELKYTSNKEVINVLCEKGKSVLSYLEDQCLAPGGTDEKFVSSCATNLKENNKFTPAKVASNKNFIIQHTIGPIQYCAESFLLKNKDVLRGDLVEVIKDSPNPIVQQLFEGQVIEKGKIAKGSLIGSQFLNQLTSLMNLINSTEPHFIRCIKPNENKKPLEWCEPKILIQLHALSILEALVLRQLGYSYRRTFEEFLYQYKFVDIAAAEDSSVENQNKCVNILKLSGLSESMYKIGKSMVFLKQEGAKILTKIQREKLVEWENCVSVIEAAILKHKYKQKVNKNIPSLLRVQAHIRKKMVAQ
T1 sequence (Q8IJM4 1-134 partner): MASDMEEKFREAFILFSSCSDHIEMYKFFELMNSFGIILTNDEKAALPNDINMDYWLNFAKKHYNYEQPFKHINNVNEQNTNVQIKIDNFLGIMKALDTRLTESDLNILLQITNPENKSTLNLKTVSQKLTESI
T1 sequence (Q8I4W8 1-204 partner): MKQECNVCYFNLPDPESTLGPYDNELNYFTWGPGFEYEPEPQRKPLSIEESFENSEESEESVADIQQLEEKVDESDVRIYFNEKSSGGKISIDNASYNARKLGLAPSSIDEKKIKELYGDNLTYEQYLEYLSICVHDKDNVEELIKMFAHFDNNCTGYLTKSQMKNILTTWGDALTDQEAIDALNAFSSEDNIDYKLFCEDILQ

[4] = system: P. falciparum isolates from the Brazilian Western Amazon; assay: Ex vivo schizont maturation test on patient isolates; assay type: cell-based; settings: Plasmodium falciparum, in Homo sapiens, read-out: median EC50
In short: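 Isolates came from monoinfected patients in Porto Velho, Rondônia, and were exposed to test compound. Thick films were stained with 5% Giemsa and schizonts counted. Counts were normalized to drug-free controls to calculate EC50.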

[5] = system: P. falciparum 3D7; assay: Parasite reduction ratio; assay type: cell-based, Plasmodium falciparum; settings: 10X IC50 of each compound
In short: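 Parasite reduction ratio followed an established protocol, with each compound held at a fixed multiple of its potency. Parasite regrowth was detected by P. falciparum LDH assay. Data are mean ± SD.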

SMILES: C[C@H]1[C@@H](O)O[C@@H]2O[C@@]3(C)CC[C@H]4[C@H](C)CC[C@@H]1[C@@]24OO3 [DHA, dihydroartemisinin]
- parasite replication over time (luciferase activity) [1]: rapid killing of the parasites
- effect on gametocyte viability [2]: showed inhibition

SMILES: CCc1nc(N)nc(N)c1-c1ccc(Cl)cc1 [pyrimethamine]
- lag before killing [5]: 24 h

Now from value to compound:

- IC50 [3]: 400 ± 100 nM
SMILES: COc1ccc(C2(NCc3c[nH]nc3-c3cccs3)CC2)cc1 [KNX-002]

- EC50 [4]: 3.5 nM
SMILES: C[C@H]1[C@H](OC(=O)CCC(=O)O)O[C@@H]2O[C@@]3(C)CC[C@H]4[C@H](C)CC[C@@H]1[C@@]24OO3 [artesunate]

- EC50 [4]: 1260 nM
SMILES: CCN(CC)CCCC(C)Nc1ccnc2cc(Cl)ccc12 (stereo not drawn) [chloroquine]
